Organism: Homo sapiens
Assay: Selectivity for JAK3 (unknown origin) over Aurora B (unknown origin)
Conditions: not given

Structure (SMILES) | Selectivity ratio
COc1ccc(C(=O)Nc2c[nH]nc2-c2nc(-c3ccc(CN4CCOCC4)cc3)c[nH]2)cc1 | 20
O=C(Nc1c[nH]nc1-c1nc(-c2ccc(CN3CCCCC3)cc2)c[nH]1)c1cccc(Cl)c1 | 20

System: K562
Assay: Cell cycle arrest in human K562 cells assessed as accumulation of diploid cells at G2 phase at 10 uM incubated for 48 hrs by propidium iodide staining based flow cytometric analysis (reference value: 7.73 %)
Assay type: functional
Conditions: not given

Structure (SMILES) | Activity [%]
O=C(Nc1c[nH]nc1-c1nc2ccc(CN3CCOCC3)cc2[nH]1)NC1CC1 [AT-9283] | 14.99

Organism: Homo sapiens
Assay: Selectivity for JAK3 (unknown origin) over Aurora A (unknown origin)
Conditions: not given

Structure (SMILES) | Selectivity ratio
COc1ccc(C(=O)Nc2c[nH]nc2-c2nc(-c3ccc(CN4CCOCC4)cc3)c[nH]2)cc1 | 20
O=C(Nc1c[nH]nc1-c1nc(-c2ccc(CN3CCCCC3)cc2)c[nH]1)c1cccc(Cl)c1 | 20

Organism: Homo sapiens
Assay: Selectivity for JAK2 (unknown origin) over Aurora B (unknown origin)
Conditions: not given

Structure (SMILES) | Selectivity ratio
COc1ccc(C(=O)Nc2c[nH]nc2-c2nc(-c3ccc(CN4CCOCC4)cc3)c[nH]2)cc1 | 20
O=C(Nc1c[nH]nc1-c1nc(-c2ccc(CN3CCCCC3)cc2)c[nH]1)c1cccc(Cl)c1 | 20

Target: T1, Tyrosine-protein kinase JAK3 (Homo sapiens, UniProt P52333)
T1 sequence (P52333 whole entry): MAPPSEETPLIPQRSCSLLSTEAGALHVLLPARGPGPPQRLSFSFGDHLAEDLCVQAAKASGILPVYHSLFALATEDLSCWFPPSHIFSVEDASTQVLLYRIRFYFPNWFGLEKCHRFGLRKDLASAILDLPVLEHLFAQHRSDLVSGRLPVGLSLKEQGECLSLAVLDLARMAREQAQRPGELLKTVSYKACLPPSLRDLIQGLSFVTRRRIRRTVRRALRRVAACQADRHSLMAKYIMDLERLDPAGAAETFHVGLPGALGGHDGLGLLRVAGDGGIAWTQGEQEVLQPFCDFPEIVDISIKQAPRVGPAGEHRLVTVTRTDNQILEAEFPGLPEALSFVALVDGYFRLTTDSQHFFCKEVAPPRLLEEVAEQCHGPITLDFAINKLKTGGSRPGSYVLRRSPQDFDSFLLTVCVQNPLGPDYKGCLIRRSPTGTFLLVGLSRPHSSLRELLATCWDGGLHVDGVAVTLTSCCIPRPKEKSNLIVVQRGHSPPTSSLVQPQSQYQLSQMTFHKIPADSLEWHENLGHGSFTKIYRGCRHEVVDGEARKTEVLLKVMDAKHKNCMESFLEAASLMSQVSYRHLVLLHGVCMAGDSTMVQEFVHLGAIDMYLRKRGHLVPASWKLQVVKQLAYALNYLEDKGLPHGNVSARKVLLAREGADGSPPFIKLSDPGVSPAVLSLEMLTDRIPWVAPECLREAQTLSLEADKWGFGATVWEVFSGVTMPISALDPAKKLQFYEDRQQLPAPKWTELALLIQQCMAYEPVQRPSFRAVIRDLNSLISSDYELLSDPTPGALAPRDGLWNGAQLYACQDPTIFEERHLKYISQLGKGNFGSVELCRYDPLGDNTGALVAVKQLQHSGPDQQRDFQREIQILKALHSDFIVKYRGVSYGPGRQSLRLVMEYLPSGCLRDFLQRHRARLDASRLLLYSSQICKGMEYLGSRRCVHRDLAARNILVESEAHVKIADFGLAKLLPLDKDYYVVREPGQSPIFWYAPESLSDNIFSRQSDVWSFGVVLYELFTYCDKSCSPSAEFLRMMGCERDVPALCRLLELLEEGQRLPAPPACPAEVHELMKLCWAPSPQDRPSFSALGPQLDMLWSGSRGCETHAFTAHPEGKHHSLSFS
Assay: Inhibition of JAK3 (unknown origin) incubated for 40 mins in presence of ATP by Kinase-glo luminescence assay
Conditions: not given

Structure (SMILES) | IC50 [nM]
COc1ccc(C(=O)Nc2c[nH]nc2-c2nc(-c3ccc(CN4CCOCC4)cc3)c[nH]2)cc1 | 24
O=C(Nc1c[nH]nc1-c1nc(-c2ccc(CN3CCCCC3)cc2)c[nH]1)c1cccc(Cl)c1 | 13
Cc1nc(Cl)cc(Nc2c[nH]nc2-c2nc(-c3ccc(CN4CCOCC4)cc3)c[nH]2)n1 | 23
O=C(Nc1c[nH]nc1-c1nc(-c2ccc(CN3CCOCC3)cc2)c[nH]1)c1ccc(Cl)cc1 | 64

System: HCT-116
Assay: Cell cycle arrest in human HCT116 cells assessed as accumulation of diploid cells at G1 phase at 10 uM incubated for 48 hrs by propidium iodide staining based flow cytometric analysis (reference value: 77.62 %)
Assay type: functional
Conditions: not given

Structure (SMILES) | Activity [%]
O=C(Nc1c[nH]nc1-c1nc2ccc(CN3CCOCC3)cc2[nH]1)NC1CC1 [AT-9283] | 66.56

Target: Tyrosine-protein kinase JAK2 (Homo sapiens, UniProt O60674)
Assay: Inhibition of JAK2 (unknown origin) incubated for 40 mins in presence of ATP by Kinase-glo luminescence assay
Conditions: not given

Chain of Tyrosine-protein kinase JAK2 (O60674 whole entry): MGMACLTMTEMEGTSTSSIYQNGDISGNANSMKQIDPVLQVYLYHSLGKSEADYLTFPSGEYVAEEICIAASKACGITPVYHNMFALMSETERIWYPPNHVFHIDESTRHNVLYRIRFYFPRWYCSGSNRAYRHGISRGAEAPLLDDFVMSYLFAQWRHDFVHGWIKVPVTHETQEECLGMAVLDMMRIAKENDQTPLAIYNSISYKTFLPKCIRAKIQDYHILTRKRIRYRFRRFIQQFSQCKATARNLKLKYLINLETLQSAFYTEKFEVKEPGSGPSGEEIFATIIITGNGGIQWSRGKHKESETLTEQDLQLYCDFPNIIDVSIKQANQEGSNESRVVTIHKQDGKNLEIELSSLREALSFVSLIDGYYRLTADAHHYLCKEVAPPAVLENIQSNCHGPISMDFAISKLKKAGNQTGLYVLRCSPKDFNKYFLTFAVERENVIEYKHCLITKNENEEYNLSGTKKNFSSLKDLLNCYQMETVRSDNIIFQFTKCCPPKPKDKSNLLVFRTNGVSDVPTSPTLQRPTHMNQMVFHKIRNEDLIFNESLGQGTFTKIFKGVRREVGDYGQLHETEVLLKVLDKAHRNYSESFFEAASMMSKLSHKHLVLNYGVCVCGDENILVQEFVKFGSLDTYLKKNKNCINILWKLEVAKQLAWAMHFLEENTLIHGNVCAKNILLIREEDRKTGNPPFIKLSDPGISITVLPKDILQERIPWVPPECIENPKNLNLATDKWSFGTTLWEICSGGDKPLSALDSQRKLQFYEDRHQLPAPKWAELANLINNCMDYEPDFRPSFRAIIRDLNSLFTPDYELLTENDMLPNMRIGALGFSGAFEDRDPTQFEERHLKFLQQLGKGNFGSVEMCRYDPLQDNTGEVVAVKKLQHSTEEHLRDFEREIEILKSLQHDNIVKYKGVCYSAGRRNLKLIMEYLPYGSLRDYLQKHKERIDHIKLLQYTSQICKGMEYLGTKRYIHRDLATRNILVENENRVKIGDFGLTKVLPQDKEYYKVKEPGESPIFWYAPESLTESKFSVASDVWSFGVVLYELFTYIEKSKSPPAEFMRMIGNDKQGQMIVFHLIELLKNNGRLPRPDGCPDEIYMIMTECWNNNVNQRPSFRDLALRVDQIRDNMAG

Structure (SMILES) | IC50 [nM]
Cc1nc(Cl)cc(Nc2c[nH]nc2-c2nc(-c3ccc(CN4CCOCC4)cc3)c[nH]2)n1 | 8
O=C(Nc1c[nH]nc1-c1nc(-c2ccc(CN3CCOCC3)cc2)c[nH]1)c1ccc([N+](=O)[O-])cc1 | 1180

The remaining lines, values ahead:

IC50 [nM] | Structure (SMILES)
14 | COc1ccc(C(=O)Nc2c[nH]nc2-c2nc(-c3ccc(CN4CCOCC4)cc3)c[nH]2)cc1
16 | O=C(Nc1c[nH]nc1-c1nc(-c2ccc(CN3CCCCC3)cc2)c[nH]1)c1cccc(Cl)c1

System: HCT-116
Assay: Cell cycle arrest in human HCT116 cells assessed as accumulation of diploid cells at S phase at 10 uM incubated for 48 hrs by propidium iodide staining based flow cytometric analysis (reference value: 11.92 %)
Assay type: functional
Conditions: not given

Structure (SMILES) | Activity [%]
O=C(Nc1c[nH]nc1-c1nc2ccc(CN3CCOCC3)cc2[nH]1)NC1CC1 [AT-9283] | 8.24

System: HCT-116
Assay: Cell cycle arrest in human HCT116 cells assessed as accumulation at […] phase at 10 uM incubated for 48 hrs by propidium iodide staining based flow cytometric analysis (reference value: 2.01 %)
Assay type: functional
Conditions: not given

Structure (SMILES) | Activity [%]
O=C(Nc1c[nH]nc1-c1nc2ccc(CN3CCOCC3)cc2[nH]1)NC1CC1 [AT-9283] | 1.98

System: K562
Assay: Antiproliferative activity against human K562 cells assessed as reduction in cell growth measured after 72 hrs by CCK8 assay
Assay type: functional, cell-based
Conditions: K562, 72 h

Structure (SMILES) | IC50 [nM]
Cc1nc(Cl)cc(Nc2c[nH]nc2-c2nc(-c3ccc(CN4CCOCC4)cc3)c[nH]2)n1 | 10000
O=C(Nc1c[nH]nc1-c1nc(-c2ccc(CN3CCOCC3)cc2)c[nH]1)c1ccc([N+](=O)[O-])cc1 | 4340
CSc1nc(Cl)c(C)c(Nc2c[nH]nc2-c2ncc(-c3ccc(OCCCN4CCOCC4)cc3)[nH]2)n1 | 9880
O=C(Nc1c[nH]nc1-c1nc(-c2ccc(CN3CCOCC3)cc2)c[nH]1)c1ccccc1 | > 10000

Continued, values first:

IC50 [nM] | Structure (SMILES)
5650 | COc1ccc(C(=O)Nc2c[nH]nc2-c2nc(-c3ccc(CN4CCOCC4)cc3)c[nH]2)cc1
2500 | O=C(Nc1c[nH]nc1-c1nc(-c2ccc(CN3CCCCC3)cc2)c[nH]1)c1cccc(Cl)c1
2630 | O=C(Nc1c[nH]nc1-c1nc(-c2ccc(CN3CCOCC3)cc2)c[nH]1)c1ccc(Cl)cc1
> 10000 | O=C(Nc1c[nH]nc1-c1nc(-c2ccc(CN3CCCCC3)cc2)c[nH]1)c1ccc(Cl)cc1
> 10000 | COc1ccc(C(=O)Nc2c[nH]nc2-c2nc(-c3ccc(CN4CCCCC4)cc3)c[nH]2)cc1

Organism: Homo sapiens
Assay: Selectivity for JAK2 (unknown origin) over Aurora A (unknown origin)
Conditions: not given

Structure (SMILES) | Selectivity ratio
COc1ccc(C(=O)Nc2c[nH]nc2-c2nc(-c3ccc(CN4CCOCC4)cc3)c[nH]2)cc1 | 20
O=C(Nc1c[nH]nc1-c1nc(-c2ccc(CN3CCCCC3)cc2)c[nH]1)c1cccc(Cl)c1 | 20

System: HCT-116
Assay: Cell cycle arrest in human HCT116 cells assessed as accumulation of diploid cells at G2 phase at 10 uM incubated for 48 hrs by propidium iodide staining based flow cytometric analysis (reference value: 10.46 %)
Assay type: functional
Conditions: not given

Structure (SMILES) | Activity [%]
O=C(Nc1c[nH]nc1-c1nc2ccc(CN3CCOCC3)cc2[nH]1)NC1CC1 [AT-9283] | 25.19

Target: T2, Aurora kinase A (Homo sapiens, UniProt O14965)
T2 sequence (O14965 whole entry): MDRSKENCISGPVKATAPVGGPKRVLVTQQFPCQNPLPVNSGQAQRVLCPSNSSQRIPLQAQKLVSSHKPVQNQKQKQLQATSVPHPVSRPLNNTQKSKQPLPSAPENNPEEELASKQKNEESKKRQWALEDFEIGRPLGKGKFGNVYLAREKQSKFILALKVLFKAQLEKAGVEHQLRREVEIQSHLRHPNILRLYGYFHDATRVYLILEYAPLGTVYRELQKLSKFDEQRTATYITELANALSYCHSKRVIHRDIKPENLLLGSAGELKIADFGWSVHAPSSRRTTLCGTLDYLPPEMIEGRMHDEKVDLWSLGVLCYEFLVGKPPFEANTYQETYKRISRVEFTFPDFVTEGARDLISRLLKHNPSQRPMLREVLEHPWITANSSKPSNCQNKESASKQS
Assay: Inhibition of Aurora A (unknown origin) incubated for 40 mins in presence of ATP by Kinase-glo luminescence assay
Conditions: not given

Structure (SMILES) | IC50 [nM]
Cc1nc(Cl)cc(Nc2c[nH]nc2-c2nc(-c3ccc(CN4CCOCC4)cc3)c[nH]2)n1 | 145
O=C(Nc1c[nH]nc1-c1nc(-c2ccc(CN3CCOCC3)cc2)c[nH]1)c1ccc([N+](=O)[O-])cc1 | 466

Next, values leading:

IC50 [nM] | Structure (SMILES)
359 | COc1ccc(C(=O)Nc2c[nH]nc2-c2nc(-c3ccc(CN4CCOCC4)cc3)c[nH]2)cc1
1130 | O=C(Nc1c[nH]nc1-c1nc(-c2ccc(CN3CCCCC3)cc2)c[nH]1)c1cccc(Cl)c1
2510 | O=C(Nc1c[nH]nc1-c1nc(-c2ccc(CN3CCOCC3)cc2)c[nH]1)c1ccc(Cl)cc1
2060 | O=C(Nc1c[nH]nc1-c1nc(-c2ccc(CN3CCCCC3)cc2)c[nH]1)c1ccc(Cl)cc1
1520 | COc1ccc(C(=O)Nc2c[nH]nc2-c2nc(-c3ccc(CN4CCCCC4)cc3)c[nH]2)cc1

Target: Aurora kinase B (Homo sapiens, UniProt Q96GD4)
Assay: Inhibition of Aurora B (unknown origin) incubated for 40 mins in presence of ATP by Kinase-glo luminescence assay
Conditions: not given
How it was run: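 Kinase reaction at 30 °C for 40 min in 40 mM Tris pH 7.4, 10 mM MgCl2, 0.1 mg/ml BSA, 1 mM DTT, 10 µM ATP, kinase plus substrate; compounds added from 10% DMSO dilutions (1% DMSO final). Remaining ATP measured by Kinase-Glo Plus luminescence; IC50 from nonlinear regression, normalized dose-response fit.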

Chain of Aurora kinase B (Q96GD4 whole entry): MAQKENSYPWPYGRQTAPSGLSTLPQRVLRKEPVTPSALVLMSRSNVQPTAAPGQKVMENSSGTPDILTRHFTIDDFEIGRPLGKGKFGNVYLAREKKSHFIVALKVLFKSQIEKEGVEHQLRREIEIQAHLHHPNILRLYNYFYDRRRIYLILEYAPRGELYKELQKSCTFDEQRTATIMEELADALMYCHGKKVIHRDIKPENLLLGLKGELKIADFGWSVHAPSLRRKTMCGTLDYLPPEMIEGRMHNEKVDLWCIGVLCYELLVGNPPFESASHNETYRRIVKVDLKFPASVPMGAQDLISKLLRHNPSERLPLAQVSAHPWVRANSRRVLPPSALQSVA

Structure (SMILES) | IC50 [nM]
O=C(Nc1c[nH]nc1-c1nc2ccc(CN3CCOCC3)cc2[nH]1)NC1CC1 [AT-9283] | 62
COc1ccc(C(=O)Nc2c[nH]nc2-c2nc(-c3ccc(CN4CCOCC4)cc3)c[nH]2)cc1 | > 1000
O=C(Nc1c[nH]nc1-c1nc(-c2ccc(CN3CCOCC3)cc2)c[nH]1)c1ccc([N+](=O)[O-])cc1 | 650

System: K562
Assay: Cell cycle arrest in human K562 cells assessed as accumulation of diploid cells at S phase at 10 uM incubated for 48 hrs by propidium iodide staining based flow cytometric analysis (reference value: 35.94 %)
Assay type: functional
Conditions: not given

Structure (SMILES) | Activity [%]
O=C(Nc1c[nH]nc1-c1nc2ccc(CN3CCOCC3)cc2[nH]1)NC1CC1 [AT-9283] | 32.31

System: HCT-116
Assay: Antiproliferative activity against human HCT116 cells assessed as reduction in cell growth measured after 72 hrs by CCK8 assay
Assay type: functional, cell-based
Conditions: HCT-116, 72 h

Structure (SMILES) | IC50 [nM]
Cc1nc(Cl)cc(Nc2c[nH]nc2-c2nc(-c3ccc(CN4CCOCC4)cc3)c[nH]2)n1 | > 10000
O=C(Nc1c[nH]nc1-c1nc(-c2ccc(CN3CCOCC3)cc2)c[nH]1)c1ccc([N+](=O)[O-])cc1 | 5210
CSc1nc(Cl)c(C)c(Nc2c[nH]nc2-c2ncc(-c3ccc(OCCCN4CCOCC4)cc3)[nH]2)n1 | 16100
O=C(Nc1c[nH]nc1-c1nc(-c2ccc(CN3CCOCC3)cc2)c[nH]1)c1ccccc1 | > 10000

The remaining lines, values ahead:

IC50 [nM] | Structure (SMILES)
> 10000 | COc1ccc(C(=O)Nc2c[nH]nc2-c2nc(-c3ccc(CN4CCOCC4)cc3)c[nH]2)cc1
> 10000 | O=C(Nc1c[nH]nc1-c1nc(-c2ccc(CN3CCCCC3)cc2)c[nH]1)c1cccc(Cl)c1
> 10000 | O=C(Nc1c[nH]nc1-c1nc(-c2ccc(CN3CCOCC3)cc2)c[nH]1)c1ccc(Cl)cc1
1590 | O=C(Nc1c[nH]nc1-c1nc(-c2ccc(CN3CCCCC3)cc2)c[nH]1)c1ccc(Cl)cc1
> 10000 | COc1ccc(C(=O)Nc2c[nH]nc2-c2nc(-c3ccc(CN4CCCCC4)cc3)c[nH]2)cc1

— ChEMBL document CHEMBL4706620, “Design, synthesis, biological activity evaluation of 3-(4-phenyl-1H-imidazol-2-yl)-1H-pyrazole derivatives as potent JAK 2/3 and aurora A/B kinases multi-targeted inhibitors” (Eur J Med Chem, 2021)
